Measured values from ChEMBL document CHEMBL1144747, “(Phenylpiperazinyl-butyl)oxindoles as selective 5-HT7 receptor antagonists” (J Med Chem, 2008).
Calls of active or inactive are those of the source. The rule behind the calls is not given here.

Key:
[1] = molecular target: T1, 5-hydroxytryptamine receptor 7 (Homo sapiens, UniProt P34969); experiment: Antagonist activity at human 5HT7A receptor expressed in CHO cells assessed as inhibition of […]-induced cAMP elevation at 1 uM; assay type: functional, cell-based; parameters: scale not given: the % may be the effect or the level left
T1 sequence (P34969 whole entry): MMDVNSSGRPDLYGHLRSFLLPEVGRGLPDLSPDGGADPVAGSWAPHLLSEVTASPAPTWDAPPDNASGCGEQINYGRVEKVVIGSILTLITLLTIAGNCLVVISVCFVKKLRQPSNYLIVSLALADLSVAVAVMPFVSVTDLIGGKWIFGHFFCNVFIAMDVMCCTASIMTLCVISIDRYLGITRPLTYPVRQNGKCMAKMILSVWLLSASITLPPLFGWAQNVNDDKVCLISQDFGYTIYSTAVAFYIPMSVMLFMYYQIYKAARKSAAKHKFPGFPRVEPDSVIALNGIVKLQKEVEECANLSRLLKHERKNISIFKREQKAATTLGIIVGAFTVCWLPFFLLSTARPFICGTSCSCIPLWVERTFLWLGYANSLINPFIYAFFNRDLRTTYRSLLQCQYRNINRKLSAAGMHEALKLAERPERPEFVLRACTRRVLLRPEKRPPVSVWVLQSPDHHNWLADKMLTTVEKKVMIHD
Method in brief: (§1)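 CHO cells stably expressing human 5-HT7A, cultured in F12:DMEM with 5% FCS, seeded 24 h ahead. Compounds from 1 mM DMSO stock (final DMSO 0.1%) preincubated 10 min, then 20 min with 10 nM 5-CT at 37 °C. Cells lysed, cAMP by EIA, normalized to BCA protein. The 5-CT-induced level is taken as 100%; six independent experiments.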

[2] = molecular target: T2, 5-hydroxytryptamine receptor 1A (Rattus norvegicus) (UniProt P19327); experiment: Displacement of [3H]8-OH-DPAT from 5HT1A receptor in rat frontal cortex membrane at 0.1 uM; assay type: cell membranes
T2 sequence (whole entry): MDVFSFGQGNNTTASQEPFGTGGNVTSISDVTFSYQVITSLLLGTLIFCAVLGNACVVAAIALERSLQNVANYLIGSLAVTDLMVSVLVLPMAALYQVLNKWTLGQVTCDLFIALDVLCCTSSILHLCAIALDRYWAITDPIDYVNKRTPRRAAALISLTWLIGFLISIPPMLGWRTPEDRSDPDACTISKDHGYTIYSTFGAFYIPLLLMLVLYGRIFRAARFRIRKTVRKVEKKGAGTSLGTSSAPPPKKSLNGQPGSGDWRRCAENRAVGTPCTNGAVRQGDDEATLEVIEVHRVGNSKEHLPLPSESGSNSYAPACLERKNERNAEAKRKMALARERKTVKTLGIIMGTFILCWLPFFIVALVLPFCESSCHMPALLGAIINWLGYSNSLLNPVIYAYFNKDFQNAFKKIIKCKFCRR
Method in brief: (§2)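 Rat tissue homogenized in 50 mM Tris-HCl pH 7.7, washed by repeated 40000g spins with a 10 min 37 °C incubation. Buffer: Tris-HCl, 6.66 mM CaCl2, 16.66 µM pargyline, 0.166% ascorbate. Labelled with 1.5 nM [3H]8-OH-DPAT, 45 min at 25 °C; nonspecific with 10 µM 5-HT. GF/B filtration, then scintillation counting; percent inhibition.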

[3] = molecular target: T1, 5-hydroxytryptamine receptor 7; experiment: Antagonist activity at human 5HT7A receptor expressed in CHO cells assessed as inhibition of […]-induced cAMP elevation at 10 nM administered before […] challenge; assay type: functional, cell-based; parameters: scale not given: the % may be the effect or the level left; method in brief: as §1
Rattus norvegicus [4] = experiment: Anxiolytic activity in ip dosed Wistar rat assessed as number of punished licks for 5 mins by conflict drinking test; assay type: functional; details: read-out: MED
Method in brief: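 Modified Vogel test in male Wistar rats, 160–180 g, water-deprived 48 h and fasted 24 h. Dosed ip 30 min before test. After a 30 s free-drinking period, 600 µA, 0.6 s shocks came through the spout every 20 licks over 5 min. Punished licks counted; minimal effective dose reported.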

[5] = molecular target: T1, 5-hydroxytryptamine receptor 7; experiment: Displacement of [3H]LSD from human recombinant 5HT7 receptor expressed in CHO cells; assay type: cell-based
Method in brief: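 Cloned human 5-HT7 receptor from CHO cells, labelled with [3H]LSD; nonspecific binding with 25 µM clozapine. Stopped by filtration on PEI-soaked GF/C filters, then scintillation counting. Ki from two displacement curves of nine concentrations each, run in triplicate.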

Mus musculus = experiment: Anxiolytic activity in ip dosed NMRI mouse assessed as behavioral activity for 5 mins by light dark assay; assay type: functional; details: read-out: MED
Method in brief: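 Male NMRI mice, 25–33 g, kept in a dark room and dosed ip 30 min before test, then placed in the centre of the lit area. Over 5 min, time in each area, transitions, and horizontal and vertical activity were recorded. Minimal effective dose by one-way ANOVA with Duncan's test.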

[6] = molecular target: T2, 5-hydroxytryptamine receptor 1A (Rattus norvegicus); experiment: Displacement of [3H]8-OH-DPAT from 5HT1A receptor in rat frontal cortex membrane at 10 nM; assay type: cell membranes; method in brief: as §2
Rattus norvegicus [7] = species on record: Rattus norvegicus; experiment: Metabolic stability in rat; assay type: ADME, organism-based; details: in vitro

Compound | Activity [1] [%] | Activity [2] [%] | Activity [3] | minimal effective dose (Rattus norvegicus [4]) [mg/kg] | Ki ([5]; read-out: Ki) [nM] | minimal effective dose (Mus musculus) [mg/kg] | Activity [6] [%] | Stability (Rattus norvegicus [7]) [%] | Ki ([5]; read-out: Log Ki (converted)) [nM]
CCC1(CCCCN2CCC(C)CC2)C(=O)Nc2ccccc21 (centres undefined) | > 95 | 0 |  |  |  |  |  |  | 
CC1CCN(CC[C@H]2CCCN2S(=O)(=O)c2cccc(O)c2)CC1 | > 95 |  | 80% |  |  |  |  |  | 
CCC1(CCCCN2CCN(c3cccc(Cl)c3)CC2)C(=O)Nc2ccc(F)cc21 (centres undefined) |  | 24 |  | < 5 | 2.11 | > 10 |  |  | 
CCC1(CCCCN2CCN(c3ccc(C)c(Cl)c3)CC2)C(=O)Nc2ccccc21 (centres undefined) | > 95 | 11 | 40% | > 20 | 0.66 |  | 0 |  | 
CCC1(CCCCN2CC=C(c3ccc(Cl)cc3)CC2)C(=O)Nc2ccccc21 (centres undefined) | > 95 | 10 | inactive | > 20 | 1.02 |  |  |  | 
CCC1(CCCCN2CCN(c3ccc(Cl)cc3)CC2)C(=O)Nc2ccc(Cl)cc21 (centres undefined) |  | 0 |  | > 20 | 3.72 |  |  |  | 
CCC1(CCCCN2CCN(c3ccc(Cl)cc3)CC2)C(=O)Nc2ccc(F)cc21 (centres undefined) |  | 9 |  | > 20 | 2.81 | > 10 |  |  | 
CCC1(CCCCN2CCc3ccccc3C2)C(=O)Nc2ccccc21 (centres undefined) | > 95 | 52 |  | > 20 | 7.65 |  |  |  | 
CCC1(CCCCN2CCN(c3ccc(Cl)cc3)CC2)C(=O)Nc2c(Cl)cc(F)cc21 (centres undefined) |  | 0 |  | > 20 | 5.97 |  |  |  | 
O=C1Nc2ccc(F)cc2C1CCCCN1CCN(c2ccc(F)cc2)CC1 (centres undefined) |  | 6 |  | > 10 | 3.4 |  |  | 40 | 
CCC1(CCCCN2CC=C(c3ccc(F)cc3)CC2)C(=O)Nc2ccccc21 (centres undefined) | > 95 | 19 |  | 20 | 1.19 |  |  |  | 
CCC1(CCCCN2CCN(c3ccc(Cl)cc3)CC2)C(=O)Nc2c(Cl)cc(Cl)cc21 (centres undefined) |  | 5 |  | < 5 | 10.1 | < 1 |  | 76 | 
CCC1(CCCCN2CCN(c3cccc(OC)c3)CC2)C(=O)Nc2ccccc21 (centres undefined) |  | 33 |  | > 20 | 2.55 |  | 6 |  | 
CCC1(CCCCN2CCN(c3cccc(Cl)c3)CC2)C(=O)Nc2c(Cl)cc(F)cc21 (centres undefined) |  | 31 |  | > 20 | 4.75 | > 10 |  |  | 
CCC1(CCCCN2CCN(c3cccc(Cl)c3)CC2)C(=O)Nc2c(Cl)cc(Cl)cc21 (centres undefined) |  | 7 |  | > 20 | 9.46 |  |  |  | 
CCC1(CCCCN2CCN(c3ccc(Cl)cc3)CC2)C(=O)Nc2cc(F)c(Cl)cc21 (centres undefined) |  | 0 |  |  | 6.99 |  |  |  | 
CCC1(CCCCN2CCN(c3ccc(F)cc3)CC2)C(=O)Nc2ccccc21 (centres undefined) |  | 10 |  | 10 | 0.43 | < 1 | 12 |  | 
CCC1(CCCCCN2CCN(c3ccc(Cl)cc3)CC2)C(=O)Nc2ccccc21 (centres undefined) |  | 11 |  | > 20 | 1.24 |  | 0 |  | 
CCC1(CCCCN2CCN(c3cccc(Cl)c3)CC2)C(=O)Nc2ccccc21 (centres undefined) | > 95 | 42 | 40% | > 20 | 0.41 | > 10 | 11 | 4 | 
CCC1(CCCCN2CCN(c3ccc(Cl)c(Cl)c3)CC2)C(=O)Nc2ccccc21 (centres undefined) |  | 11 |  | > 20 | 0.63 |  | 0 |  | 

Compound | Activity [1] [%] | Activity [2] [%] | Activity [3] | minimal effective dose (Rattus norvegicus [4]) [mg/kg] | Ki ([5]; read-out: Ki) [nM] | minimal effective dose (Mus musculus) [mg/kg] | Activity [6] [%] | Stability (Rattus norvegicus [7]) [%] | Ki ([5]; read-out: Log Ki (converted)) [nM]
O=C1Nc2ccc(F)cc2C1CCCCN1CCN(c2cccc(Cl)c2)CC1 (centres undefined) |  | 43 |  | > 20 | 1.96 |  |  |  | 
CCC1(CCCCN2CCC(c3ccc(F)cc3)CC2)C(=O)Nc2ccccc21 (centres undefined) |  | 11 |  | 20 | 5.3 | > 10 |  |  | 
CCC1(CCCCN2CCc3sccc3C2)C(=O)Nc2ccccc21 (centres undefined) |  | 29 |  | > 20 | 4.31 | > 10 |  |  | 
CCC1(CCCCN2CCN(c3ccc(F)c(Cl)c3)CC2)C(=O)Nc2ccccc21 (centres undefined) |  | 14 |  | > 20 | 0.6 |  | 0 |  | 
CCC1(CCCCN2CCN(c3cccc(Cl)c3)CC2)C(=O)Nc2ccc(Cl)cc21 (centres undefined) |  | 18 |  | > 20 | 8.27 |  |  |  | 
COc1ccccc1N1CCN(CCCCC23CCCc4cccc(c42)NC3=O)CC1 (centres undefined) |  |  |  |  |  |  |  |  | 2.14
CCC1(CCCCN2CCN(c3cccc(Cl)c3)CC2)C(=O)Nc2cc(F)c(Cl)cc21 (centres undefined) |  | 16 |  | 20 | 9.07 |  |  |  | 
CCC1(CCCCN2CCN(c3ccc(OC)cc3)CC2)C(=O)Nc2ccccc21 (centres undefined) |  | 24 |  | > 20 | 25.4 |  | 3 |  | 
CCC1(CCCCN2CCN(c3ccccc3Cl)CC2)C(=O)Nc2ccccc21 (centres undefined) |  | 51 |  | > 20 | 5.11 |  | 9 |  | 
CCC1(CCCCN2CCN(c3ccccc3)CC2)C(=O)N(C)c2ccccc21 (centres undefined) |  | 42 |  | 20 | 33.4 |  | 12 |  | 
CCC1(CCCCN2CCN(c3ccc(Cl)cc3)CC2)C(=O)Nc2ccccc21 (centres undefined) |  | 11 |  | 10 | 0.38 | > 10 | 2 | 9 | 
CCC1(CCCCN2CCN(c3ccccc3)CC2)C(=O)Nc2ccccc21 (centres undefined) |  | 26 |  | 10 | 2.07 |  | 6 |  | 
CCC1(CCCCCN2CCN(c3cccc(Cl)c3)CC2)C(=O)Nc2ccccc21 (centres undefined) | > 95 | 43 | 20% | > 10 | 1.45 | > 10 | 12 |  | 
CCC1(CCCCN2CCN(c3cccc(Cl)c3)CC2)C(=O)Nc2cc(F)ccc21 (centres undefined) |  | 37 |  | > 20 | 0.67 |  | 11 |  | 
CC(C)CC1(CCCCN2CCN(c3cccc(Cl)c3)CC2)C(=O)Nc2ccccc21 (centres undefined) | > 95 | 12 | inactive | 10 | 1.8 | > 10 |  |  | 
CCC1(CCCCN2CCN(c3ccc(F)cc3)CC2)C(=O)Nc2ccc(F)cc21 (centres undefined) |  | 7 |  | > 20 | 1.5 |  |  |  | 
CCC1(CCCN2CCN(c3cccc(Cl)c3)CC2)C(=O)Nc2ccccc21 (centres undefined) |  | 91 |  | > 20 | 21 | 3 | 57 |  | 
CCC1(CCCCN2CCN(c3ccccc3OC)CC2)C(=O)Nc2ccccc21 (centres undefined) |  | 79 |  | 10 | 5.38 |  | 28 |  | 
CCC1(CCCCN2CCN(c3ccccc3OC)CC2)C(=O)N(Cc2ccccc2)c2ccccc21 (centres undefined) |  | 86 |  | > 20 | 6.57 |  | 32 |  | 
O=C1Nc2ccccc2C1CCCCN1CCN(c2cccc(Cl)c2)CC1 (centres undefined) | > 95 | 40 | 80% | < 5 | 0.49 | > 10 | 9 |  | 
